Data as given in ChEMBL document CHEMBL2040797, “Synthesis of benzimidazoles bearing oxadiazole nucleus as anticancer agents” (2012).

How the values were obtained:
Assay type in all cases: functional
HL-60(TB) = test: Growth inhibition of human HL-60(TB) cells at 10 uM after 48 hrs by sulforhodamine B assay; settings: HL-60, 48 h, read-out: GI
How it was run: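 NCI 60-panel primary one-dose screen. Cells are grown in RPMI 1640 with 5% FBS, plated by doubling time and pre-incubated 24 h at 37 °C, 5% CO2. They are exposed for 48 h to a single concentration. Settled suspension cells are fixed, then SRB-stained with absorbance at 515 nm. Output is percent growth of treated cells relative to untreated control, reported as a mean graph.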

LOX IMVI = test: Cytotoxicity against human LOXIMVI cells after 48 hrs by sulforhodamine B assay
How it was run: (§1)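 NCI 60-panel screen. Cells were grown in RPMI 1640 with 5% FBS and L-glutamine and plated at 5000–40,000 cells/well according to doubling time. They were preincubated 24 h at 37 °C, 5% CO2, then exposed 48 h to five 10-fold dilutions. Adherent cells were fixed with cold TCA, final 10%; suspension cells were fixed after settling. Cells were stained with 0.4% SRB and read at 515 nm. Tz/C/Ti growth curves gave GI50, TGI and LC50.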

COLO 205 [1] = test: Growth inhibition of human COLO205 cells at 10 uM after 48 hrs by sulforhodamine B assay; settings: COLO 205, 48 h, read-out: GI
How it was run: (§2)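 NCI one-dose primary screen at 10 (printed mM) across the 60-line panel. Cells in RPMI 1640 with 5% FBS and 2 mM L-glutamine, plated at 5000–40,000 cells/well and incubated 24 h before dosing. Exposure 48 h at 37 °C, 5% CO2. Adherent cells were fixed with cold TCA, suspension cells fixed after settling. SRB stain, absorbance 515 nm. Reported as percent growth of treated cells relative to control.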

CAKI-1 = test: Cytotoxicity against human Caki1 cells after 48 hrs by sulforhodamine B assay; settings: CAKI-1, 48 h; how it was run: as §1
RXF 393 [2] = test: Growth inhibition of human RXF393 cells at 10 uM after 48 hrs by sulforhodamine B assay; settings: RXF 393, 48 h, read-out: GI; how it was run: as §2
NCI-H226 = test: Cytotoxicity against human NCI-H226 cells after 48 hrs by sulforhodamine B assay; settings: NCI-H226, 48 h; how it was run: as §1
SK-MEL-5 = test: Growth inhibition of human SK-MEL-5 cells at 10 uM after 48 hrs by sulforhodamine B assay; settings: SK-MEL-5, 48 h, read-out: GI
How it was run: (§3)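 NCI-60 single-dose screen. Cells grown in RPMI 1640 with 5% FBS and L-glutamine, plated at 5000–40,000 cells/well by doubling time, and preincubated 24 h at 37 °C, 5% CO2. Compound stocks in DMSO, added at one concentration, then incubated 48 h. Adherent cells fixed with cold TCA (10% final), stained with 0.4% SRB, dye solubilized in 10 mM Tris base, A515 read. Reported as percent growth relative to untreated control.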

MOLT-4 = test: Cytotoxicity against human MOLT4 cells after 48 hrs by sulforhodamine B assay; settings: MOLT-4, 48 h; how it was run: as §1
COLO 205 [3] = test: Cytotoxicity against human COLO205 cells after 48 hrs by sulforhodamine B assay; settings: COLO 205, 48 h; how it was run: as §1
Malme-3M = test: Cytotoxicity against human MALME-3M cells after 48 hrs by sulforhodamine B assay; how it was run: as §1
OVCAR-8 = test: Growth inhibition of human OVCAR8 cells at 10 uM after 48 hrs by sulforhodamine B assay; settings: OVCAR-8, 48 h, read-out: GI; how it was run: as §2
SNB-19 = test: Cytotoxicity against human SNB19 cells after 48 hrs by sulforhodamine B assay; settings: SNB-19, 48 h; how it was run: as §1
SNB-75 = test: Growth inhibition of human SNB75 cells at 10 uM after 48 hrs by sulforhodamine B assay; settings: SNB-75, 48 h, read-out: GI; how it was run: as §3
SK-OV-3 = test: Cytotoxicity against human SKOV3 cells after 48 hrs by sulforhodamine B assay; settings: SK-OV-3, 48 h; how it was run: as §1
786-0 = test: Growth inhibition of human 786-0 cells at 10 uM after 48 hrs by sulforhodamine B assay; settings: 786-0, 48 h, read-out: GI; how it was run: as §2
MDA-MB-468 = test: Cytotoxicity against human MDA-MB-468 cells after 48 hrs by sulforhodamine B assay; settings: MDA-MB-468, 48 h; how it was run: as §1
MDA-MB-435 = test: Growth inhibition of human MDA-MB-435 cells at 10 uM after 48 hrs by sulforhodamine B assay; settings: MDA-MB-435, 48 h, read-out: GI; how it was run: as §2
NCI-H322M = test: Growth inhibition of human NCI-H322M cells at 10 uM after 48 hrs by sulforhodamine B assay; settings: read-out: GI; how it was run: as §2
DU-145 = test: Growth inhibition of human DU145 cells at 10 uM after 48 hrs by sulforhodamine B assay; settings: DU-145, 48 h, read-out: GI; how it was run: as §2
UACC-257 = test: Cytotoxicity against human UACC257 cells after 48 hrs by sulforhodamine B assay; settings: UACC-257, 48 h
How it was run: (§4)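 NCI 60 panel five-dose screen. Cells in RPMI 1640 with 5% FBS and 2 mM L-glutamine, plated at 5000–40,000 cells/well and preincubated 24 h. Compounds were tested at five 10-fold concentrations (0.01–100) for 48 h at 37 °C, 5% CO2. Cells were fixed with TCA and stained with SRB, absorbance 515 nm. GI50, TGI and LC50 were taken from % growth curves against time-zero and control.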

HOP-62 = test: Cytotoxicity against human HOP62 cells after 48 hrs by sulforhodamine B assay; settings: HOP-62, 48 h; how it was run: as §1
HCT-116 = test: Cytotoxicity against human HCT116 cells after 48 hrs by sulforhodamine B assay; settings: HCT-116, 48 h; how it was run: as §1
RXF 393 [4] = test: Cytotoxicity against human RXF393 cells after 48 hrs by sulforhodamine B assay; settings: RXF 393, 48 h; how it was run: as §1
UO-31 = test: Cytotoxicity against human UO31 cells after 48 hrs by sulforhodamine B assay; settings: UO-31, 48 h; how it was run: as §4
T47D = test: Growth inhibition of human T47D cells at 10 uM after 48 hrs by sulforhodamine B assay; settings: read-out: GI; how it was run: as §3
[5] = read-out: LC50 (the source's name)

## O=C(CCc1nnc(-c2ccc(Cl)cc2Cl)o1)c1nc2ccccc2[nH]1
HL-60(TB)
  inhibition of growth at 10 µM: 134%
LOX IMVI
  GI50: 4.03 µM
  TGI: 39.8 µM
LOX IMVI; [5]
  CC50: 100 µM
COLO 205 [1]
  inhibition of growth at 10 µM: 37.4%
CAKI-1
  GI50: 3.49 µM
  TGI: 41.1 µM
CAKI-1; [5]
  CC50: 100 µM
RXF 393 [2]
  inhibition of growth at 10 µM: 18.4%
NCI-H226
  GI50: 6.66 µM
  TGI: 31.2 µM
NCI-H226; [5]
  CC50: 100 µM
SK-MEL-5
  inhibition of growth at 10 µM: 33%
MOLT-4
  GI50: 4.07 µM
  TGI: 25.8 µM
MOLT-4; [5]
  CC50: 100 µM
COLO 205 [3]
  GI50: 2.66 µM
  TGI: 7.08 µM
COLO 205 [3]; [5]
  CC50: 100 µM
Malme-3M
  GI50: 13 µM
  TGI: 52.6 µM
Malme-3M; [5]
  CC50: 100 µM
OVCAR-8
  inhibition of growth at 10 µM: 42.8%
SNB-19
  GI50: 17.4 µM
  TGI: 100 µM
SNB-19; [5]
  CC50: 100 µM
SNB-75
  inhibition of growth at 10 µM: 36.6%
SK-OV-3
  GI50: 4.6 µM
  TGI: 30.5 µM
SK-OV-3; [5]
  CC50: 100 µM
786-0
  inhibition of growth at 10 µM: 26.2%
MDA-MB-468
  GI50: 0.797 µM
  TGI: 12.2 µM
MDA-MB-468; [5]
  CC50: 100 µM
MDA-MB-435
  inhibition of growth at 10 µM: 101%
NCI-H322M
  inhibition of growth at 10 µM: 24%
DU-145
  inhibition of growth at 10 µM: 17.8%
UACC-257
  GI50: 13.7 µM
  TGI: 44.4 µM
UACC-257; [5]
  CC50: 100 µM
HOP-62
  GI50: 7.67 µM
  TGI: 41.3 µM
HOP-62; [5]
  CC50: 100 µM
HCT-116
  GI50: 3.33 µM
  TGI: 13.5 µM
HCT-116; [5]
  CC50: 52.5 µM
RXF 393 [4]
  GI50: 4.3 µM
  TGI: 49.7 µM
RXF 393 [4]; [5]
  CC50: 100 µM
UO-31
  GI50: 6.71 µM
  TGI: 32.9 µM
UO-31; [5]
  CC50: 100 µM
T47D
  inhibition of growth at 10 µM: 48%
